Data as given in ChEMBL document CHEMBL3797057, “Synthesis and bioevaluation of substituted chalcones, coumaranones and other flavonoids as anti-HIV agents” (Bioorg Med Chem, 2016).
The source made the active and inactive calls. No cut-off for these calls is given here.

Experiments:
[1] = Cytotoxicity against human TZM-bl cells assessed as inhibition of cell viability at 10 uM by CytoTox Glo assay relative to control; format: cell-based; settings: for cytotoxicity at 10 µM: TZM-bl cells, read-out: INH; for inhibition (INH): tzm, 10 µM
In short: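 Replicate dishes of treated TZM-bl cells (50-60% confluent, compound at 10 µM in D10, triplicate) assayed with CytoTox Glo for dead and total cell numbers. Result is % difference in live-cell luminescence versus matched DMSO vehicle control.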

[2] = tested on: Human immunodeficiency virus 1; test: Antiviral activity against HIV1 infected in human TZM-bl cells assessed as inhibition of viral infection at 10 uM preincubated with cells for 5 mins followed by viral infection measured after 24 hrs by Bright Glo luciferase reporter gene assay relative to control; format: functional; settings: for inhibition at 10 µM: Human immunodeficiency virus 1, TZM-bl
In short: (§1)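 TZM-bl cells at 50-60% confluence, in D10 medium, were pre-treated in triplicate with 10 µM compound or DMSO vehicle, for 5 min or 3 h. Virus was then added at 60 TCID50/0.1mL (MOI=0.01). After 24 h the cells were lysed for luciferase, read over 5 s/well. Result is % reduction in relative light units versus the virus+DMSO control.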

[3] = Cytotoxicity against human PM1 cells assessed as cell viability at 10 uM by trypan blue dye exclusion method relative to control; format: cell-based; settings: read-out: Activity
In short: (§2)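 PM1 cells (1.5 × 10^5/0.1 mL) kept in R20 with compound or matched DMSO vehicle over the 5-day BaL propagation assay (10 min pre-treatment, 2 h infection, wash, re-treatment). Viability monitored by trypan blue dye exclusion.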

[4] = tested on: Human immunodeficiency virus 1; test: Antiviral activity against HIV1 BAL infected in human PM1 cells assessed as inhibition of viral propagation at 5 uM preincubated with cells for 10 mins followed by viral infection measured after 2 hrs by p24 ELISA relative to control; format: functional; settings: Human immunodeficiency virus 1, BAL
In short: (§3)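 PM1 cells (1.5 × 10^5/0.1 mL) in R20 (RPMI 1640, 20% FBS, 10mM HEPES) given compound or matched DMSO 10 min, then infected with HIV-1 BaL at 150 TCID50/0.1 mL (MOI=0.001) for 2 h. Cells washed, resuspended in fresh R20 with compound or vehicle. Supernatants taken day 3; culture continued to day 5, supernatant assayed for HIV p24 by ELISA.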

[5] = tested on: Human immunodeficiency virus 1; test: Antiviral activity against HIV1 infected in human TZM-bl cells assessed as inhibition of viral infection at 10 uM preincubated with cells for 3 hrs followed by viral infection measured after 24 hrs by Bright Glo luciferase reporter gene assay relative to control; format: functional; settings: Human immunodeficiency virus 1, TZM-bl; in short: as §1
[6] = tested on: Human immunodeficiency virus 1; test: Antiviral activity against HIV1 BAL infected in human PM1 cells assessed as inhibition of viral propagation at 10 uM preincubated with cells for 10 mins followed by viral infection measured after 2 hrs by p24 ELISA relative to control; format: functional; settings: Human immunodeficiency virus 1, BAL; in short: as §3
[7] = Cytotoxicity against human PM1 cells assessed as inhibition of cell viability at 5 uM by trypan blue dye exclusion method relative to control; format: cell-based; settings: pm1, 5 µM; in short: as §2
CHO = test: Cytotoxicity against CHO cells assessed as decrease in cell proliferation after 48 hrs by MTS assay; format: cell-based, Cricetulus griseus
In short: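 CHO cells plated at 10,000 cells/mL, in triplicate, incubated overnight. Compound then added from DMSO stock, final DMSO <1%. After 48 h at 37°C in 5% CO2, MTS reagent was added for 4 h and absorbance read at 490 nm. IC50 taken from the plot of relative A490 versus concentration.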

[8] = tested on: Human immunodeficiency virus 1; test: Antiviral activity against HIV1 BAL infected in human TZM-bl cells assessed as inhibition of viral infection; format: functional, organism-based; settings: Human immunodeficiency virus 1, BAL
In short: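 TZM-bl cells seeded at 6 × 10^4 cells/ml (6000 cells/well), left overnight, then at 50-60% confluence treated in triplicate with compound in D10 or DMSO vehicle. After 5 min, HIV-1 added at 60 TCID50/0.1mL (MOI=0.01). After 24 h at 37°C/5% CO2, cells lysed for Bright Glo luciferase. Inhibition is % reduction in RLU versus virus+DMSO control, with no-virus wells as baseline.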

[9] = Cytotoxicity against human TZM-bl cells assessed as decrease in cell viability at IC50 by CytoTox Glo assay relative to control; format: cell-based

Compound | cytotoxicity at 10 µM [1] [%] | inhibition at 10 µM [2] [%] | other results
COc1ccc(Br)cc1-c1cc(=O)c2c(O)cccc2o1 | 34.8 | – | –
COc1ccc(Br)cc1C1CC(=O)c2ccccc2O1 (centres undefined) | – | – | inhibition (INH) [1]: Not Active
COc1cc(OC)c(/C=C/C(=O)c2ccccc2O)cc1Br | 1.9 | 28.6 | –
COc1ccc(Cl)cc1/C=C/C(=O)c1ccccc1O | 99.5 | – | –
CCOc1ccc(Br)cc1/C=C/C(=O)c1c(O)cccc1OCc1ccccc1 | – | 60.2 | viability at 10 µM [3]: 96.8%; inhibition at 5 µM [4]: 72.2%; inhibition at 10 µM [5]: 89.9%; inhibition at 10 µM [6]: 92.3%; inhibition (INH) [7]: Not Active; inhibition (INH) [1]: Not Active
COc1ccc(I)cc1-c1oc2ccccc2c(=O)c1O | 15.3 | – | –
COc1ccc(C)cc1-c1oc2ccccc2c(=O)c1O | 4.8 | – | –
COc1ccccc1/C=C/C(=O)c1c(O)cccc1OCc1ccccc1 | – | – | IC50 (CHO; cho): ND(toxic)
COc1ccc(Br)cc1-c1oc2ccccc2c(=O)c1O | – | 22.4 | IC50 [8]: 43.7 µM; Activity [9]: Non-toxic; inhibition (INH) [1]: Not Active
COc1ccc(Br)cc1/C=C1\Oc2cccc(OC)c2C1=O | 0.2 | 9.2 | IC50 (CHO; Cricetulus griseus, CHO, 48 h, read-out: IC50): 17.3 µM
COc1ccc(Br)cc1/C=C/C(=O)c1c(O)cccc1OC | 90.4 | – | –
COc1ccc(C)cc1/C=C/C(=O)c1ccccc1O | 46.9 | – | –
COc1ccccc1-c1oc2ccccc2c(=O)c1O | – | 21.3 | IC50 [8]: 30.4 µM; Activity [9]: Non-toxic; inhibition (INH) [1]: Not Active
CCOc1ccc(Br)cc1/C=C/C(=O)c1ccccc1O | 51.9 | – | –
CCOc1ccc(Cl)cc1/C=C/C(=O)c1ccccc1O | 86.4 | 86.1 | –
COc1ccc(Br)cc1-c1cc(=O)c2ccccc2o1 | 23.6 | – | –
COc1ccccc1/C=C/C(=O)c1ccccc1O | 16.5 | – | inhibition [2]: inactive
